Results as given in ChEMBL document CHEMBL3272093, “Antibacterial halogenoacetyl derivatives of amino acids and simple peptides” (1977).
Converted amounts (≈) assume the structure as drawn. The source made the active and inactive calls. The rule behind the calls is not given here.

Tests used:
[1] = molecular target: T1, D-alanyl-D-alanine carboxypeptidase DacA (Geobacillus stearothermophilus) (UniProt Q05523); test: Inhibition of Bacillus stearothermophilus DD-carboxypeptidase using UDP-N-acetylmuramyl-L-alanyl-meso-diaminopimeloyl-D-alanyl-D-alanine as substrate at 10 to 100 ug/ml
T1 sequence (whole entry): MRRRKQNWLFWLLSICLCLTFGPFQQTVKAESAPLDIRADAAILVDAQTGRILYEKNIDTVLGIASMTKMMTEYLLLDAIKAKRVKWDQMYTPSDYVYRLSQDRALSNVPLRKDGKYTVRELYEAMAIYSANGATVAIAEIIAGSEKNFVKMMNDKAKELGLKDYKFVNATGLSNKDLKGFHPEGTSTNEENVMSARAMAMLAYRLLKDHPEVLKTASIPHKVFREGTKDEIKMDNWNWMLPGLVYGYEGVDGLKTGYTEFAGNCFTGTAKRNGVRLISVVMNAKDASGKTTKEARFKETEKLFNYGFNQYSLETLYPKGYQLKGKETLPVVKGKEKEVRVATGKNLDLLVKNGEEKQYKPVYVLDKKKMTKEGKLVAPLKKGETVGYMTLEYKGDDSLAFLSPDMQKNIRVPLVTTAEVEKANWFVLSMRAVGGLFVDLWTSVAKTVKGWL
In short: (§1)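 Enzymes tested for release of D-alanine, measured with D-amino acid oxidase. Compounds assayed at 10 and 100 μg/mL. Substrates: Ac2-L-Lys-D-Ala-D-Ala for the Streptomyces R61 enzyme; UDP-N-acetylmuramyl-L-alanyl-meso-diaminopimeloyl-D-alanyl-D-alanine for the B. stearothermophilus and S. typhimurium enzymes.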

Escherichia coli = test: Antibacterial activity against Escherichia coli assessed as inhibition of growth after 18 hrs by broth culture method; format: functional
In short: (§2)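 Broth dilution in 0.5 mL Sensitivity Test Broth, inoculated with 0.2 mL of a 10^-4 dilution of an 18-h broth culture. MIC read after 18-h incubation as the lowest concentration preventing growth.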

Staphylococcus aureus = test: Antibacterial activity against Staphylococcus aureus assessed as inhibition of growth after 18 hrs by broth culture method; format: functional; in short: as §2
[2] = test system: Salmonella enterica subsp. enterica serovar Typhimurium; test: Inhibition of Salmonella typhimurium DD-carboxypeptidase using UDP-N-acetylmuramyl-L-alanyl-meso-diaminopimeloyl-D-alanyl-D-alanine as substrate at 10 to 100 ug/ml; in short: as §1
[3] = molecular target: D-alanyl-D-alanine carboxypeptidase (Streptomyces sp. R61) (UniProt P15555); test: Inhibition of Streptomyces R61 DD-carboxypeptidase using Ac2-L-Lys-D-Ala-D-Ala as substrate at 10 to 100 ug/ml; in short: as §1
Chain of D-alanyl-D-alanine carboxypeptidase (Streptomyces sp. R61) (P15555 whole entry): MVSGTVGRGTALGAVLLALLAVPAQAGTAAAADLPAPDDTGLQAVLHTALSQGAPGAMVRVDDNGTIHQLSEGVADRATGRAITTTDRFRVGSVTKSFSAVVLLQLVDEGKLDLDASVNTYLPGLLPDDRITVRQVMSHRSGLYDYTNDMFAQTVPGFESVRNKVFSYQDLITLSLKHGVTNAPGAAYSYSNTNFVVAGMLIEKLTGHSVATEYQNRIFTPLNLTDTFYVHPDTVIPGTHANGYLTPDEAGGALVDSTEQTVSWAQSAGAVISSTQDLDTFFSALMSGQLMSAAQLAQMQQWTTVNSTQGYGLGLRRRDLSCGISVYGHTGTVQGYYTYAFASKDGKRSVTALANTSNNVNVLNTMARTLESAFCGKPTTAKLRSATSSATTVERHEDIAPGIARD

Compound | inhibition [1] | MIC (Escherichia coli) | MIC (Staphylococcus aureus) | inhibition [2] | inhibition [3]
C[C@@H](NC(=O)[C@H](CCCCN)NC(=O)CBr)C(=O)O.O=C(O)C(F)(F)F | inactive | > 500 µg/mL | > 500 µg/mL | inactive | inactive
C[C@@H](NC(=O)CI)C(=O)N[C@H](CCC(=O)O)C(=O)O | inactive | > 500 µg/mL | 500 µg/mL (≈ 1290 µM) | inactive | inactive
C[C@@H](NC(=O)[C@@H](C)NC(=O)[C@@H](N)CCCCNC(=O)CI)C(=O)O.O=C(O)C(F)(F)F | inactive | > 500 µg/mL | 500 µg/mL | inactive | inactive
C[C@@H](NC(=O)[C@H](CCCCN1C(=O)c2ccccc2C1=O)NC(=O)CI)C(=O)N[C@H](CCC(=O)O)C(=O)O | inactive | > 500 µg/mL | 250 µg/mL (≈ 388 µM) | inactive | inactive
C[C@@H](NC(=O)CI)C(=O)N[C@H](C)C(=O)OC(C)(C)C | inactive | > 500 µg/mL | 31 µg/mL (≈ 80.7 µM) | inactive | inactive
C[C@@H](NC(=O)[C@H](CCCCN1C(=O)c2ccccc2C1=O)NC(=O)CI)C(=O)N[C@H](C)C(=O)OC(C)(C)C | inactive | > 500 µg/mL | 62 µg/mL (≈ 96.5 µM) | inactive | inactive
C[C@@H](NC(=O)[C@H](CCCCNC(=O)CI)NC(=O)OC(C)(C)C)C(=O)N[C@H](C)C(=O)OC(C)(C)C | inactive | > 500 µg/mL | 125 µg/mL (≈ 204 µM) | inactive | inactive
C[C@@H](NC(=O)[C@H](CCCCNC(=O)OC(C)(C)C)NC(=O)CI)C(=O)N[C@H](C)C(=O)OC(C)(C)C | inactive | 500 µg/mL (≈ 816 µM) | 250 µg/mL (≈ 408 µM) | inactive | inactive
C[C@@H](NC(=O)[C@H](CCCCN)NC(=O)CI)C(=O)O.O=C(O)C(F)(F)F | inactive | > 500 µg/mL | > 500 µg/mL | inactive | inactive
C[C@@H](NC(=O)CI)C(=O)N[C@H](CCC(=O)OC(C)(C)C)C(=O)OC(C)(C)C | inactive | > 500 µg/mL | 31 µg/mL (≈ 62.2 µM) | inactive | inactive
O=C(O)CCCCNC(=O)[C@H](CCCCN1C(=O)c2ccccc2C1=O)NC(=O)CI | inactive | > 500 µg/mL | > 500 µg/mL | inactive | inactive
C[C@@H](NC(=O)[C@H](CCCCNC(=O)OC(C)(C)C)NC(=O)CBr)C(=O)N[C@H](C)C(=O)OC(C)(C)C | inactive | 500 µg/mL (≈ 884 µM) | 500 µg/mL (≈ 884 µM) | inactive | inactive
O=C(CI)NCC(=O)OCc1ccccc1 | inactive | 125 µg/mL (≈ 375 µM) | 7.5 µg/mL (≈ 22.5 µM) | inactive | inactive
C[C@@H](NC(=O)[C@H](CCCCN1C(=O)c2ccccc2C1=O)NC(=O)CI)C(=O)N[C@H](CCC(=O)OC(C)(C)C)C(=O)OC(C)(C)C | inactive | > 500 µg/mL | 62 µg/mL (≈ 81.9 µM) | inactive | inactive
CC(=O)NCCCC[C@H](NC(=O)CI)C(=O)N[C@H](C)C(=O)N[C@H](C)C(=O)O | inactive | > 500 µg/mL | > 500 µg/mL | inactive | inactive
C[C@@H](NC(=O)[C@@H](C)NC(=O)CI)C(=O)O | inactive | > 500 µg/mL | 500 µg/mL (≈ 1520 µM) | inactive | inactive
O=C(CI)NCCC(=O)OCc1ccccc1 | inactive | 500 µg/mL (≈ 1440 µM) | 7.5 µg/mL (≈ 21.6 µM) | inactive | inactive
CC(C)(C)OC(=O)CCCCNC(=O)CI | inactive | 500 µg/mL (≈ 1470 µM) | 7.5 µg/mL (≈ 22 µM) | inactive | inactive
C[C@@H](NC(=O)[C@@H](C)NC(=O)[C@H](CCCCN1C(=O)CCC1=O)NC(=O)CI)C(=O)O | inactive | > 500 µg/mL | 500 µg/mL (≈ 929 µM) | inactive | inactive

Compound | inhibition [1] | MIC (Escherichia coli) | MIC (Staphylococcus aureus) | inhibition [2] | inhibition [3]
C[C@@H](NC(=O)CBr)C(=O)N[C@H](C)C(=O)OC(C)(C)C | inactive | > 500 µg/mL | 62 µg/mL (≈ 184 µM) | inactive | inactive
O=C(CI)NCCCC(=O)OCc1ccccc1 | inactive | 250 µg/mL (≈ 692 µM) | 7.5 µg/mL (≈ 20.8 µM) | inactive | inactive
O=C(CI)NCCCCCC(=O)OCc1ccccc1 | inactive | 62 µg/mL (≈ 159 µM) | 3.7 µg/mL (≈ 9.51 µM) | inactive | inactive
C[C@@H](NC(=O)[C@H](CCCCN1C(=O)CCC1=O)NC(=O)CI)C(=O)N[C@H](C)C(=O)OC(C)(C)C | inactive | > 500 µg/mL | > 500 µg/mL | inactive | inactive
CC(=O)NCCCC[C@H](NC(=O)CI)C(=O)N[C@H](C)C(=O)N[C@H](C)C(=O)OC(C)(C)C | inactive | > 500 µg/mL | 500 µg/mL (≈ 902 µM) | inactive | inactive
C[C@@H](NC(=O)[C@@H](C)NC(=O)CBr)C(=O)O | inactive | > 500 µg/mL | 500 µg/mL (≈ 1780 µM) | inactive | inactive
C[C@@H](NC(=O)[C@@H](C)NC(=O)[C@H](CCCCN)NC(=O)CI)C(=O)O.O=C(O)C(F)(F)F | inactive | > 500 µg/mL | > 500 µg/mL | inactive | inactive
C[C@@H](NC(=O)[C@@H](C)NC(=O)[C@H](CCCCN)NC(=O)CBr)C(=O)O.O=C(O)C(F)(F)F | inactive | > 500 µg/mL | > 500 µg/mL | inactive | inactive
C[C@@H](NC(=O)[C@@H](C)NC(=O)[C@H](CCCCN1C(=O)c2ccccc2C1=O)NC(=O)CI)C(=O)O | inactive | > 500 µg/mL | 500 µg/mL (≈ 853 µM) | inactive | inactive
O=C(CI)NCC(=O)NCC(=O)OCc1ccccc1 | inactive | 62 µg/mL (≈ 159 µM) | 0.9 µg/mL (≈ 2.31 µM) | inactive | inactive
C[C@@H](NC(=O)CI)C(=O)OC(C)(C)C | inactive | > 500 µg/mL | 31 µg/mL (≈ 99 µM) | inactive | inactive
O=C(O)CCCCNC(=O)CI | inactive | 500 µg/mL (≈ 1750 µM) | 125 µg/mL (≈ 438 µM) | inactive | inactive
COC(=O)CCCCNC(=O)CI | inactive | 7.5 µg/mL (≈ 25.1 µM) | 3.7 µg/mL (≈ 12.4 µM) | inactive | inactive
C[C@@H](NC(=O)[C@H](CCCCNC(=O)OC(C)(C)C)NC(=O)CBr)C(=O)OC(C)(C)C | inactive | > 500 µg/mL | 62 µg/mL (≈ 125 µM) | inactive | inactive
CC(C)(C)OC(=O)CCCCNC(=O)[C@H](CCCCN1C(=O)c2ccccc2C1=O)NC(=O)CI.O | inactive | > 500 µg/mL | > 500 µg/mL | inactive | inactive
C[C@@H](NC(=O)CI)C(=O)N[C@H](C)C(=O)OCc1ccccc1 | inactive | > 500 µg/mL | 7.5 µg/mL (≈ 17.9 µM) | inactive | inactive
C[C@@H](NC(=O)[C@H](CCCCN)NC(=O)CI)C(=O)N[C@H](C)C(=O)OC(C)(C)C.Cc1ccc(S(=O)(=O)O)cc1 | inactive | > 500 µg/mL | 250 µg/mL | inactive | inactive
O=C(CI)NCCCCC(=O)OCc1ccccc1 | inactive | 62 µg/mL (≈ 165 µM) | < 0.4 µg/mL | inactive | inactive
